Laboratory results taken from paper PMC7288582 (ACS Omega, 2020).
pIC50: −log10 of the molar value.

Columns and labels:
[1] = target: T1, α-amylase from hog pancreas (Sus scrofa, UniProt P00690); assay: biochemical
T1 sequence (P00690 16-511): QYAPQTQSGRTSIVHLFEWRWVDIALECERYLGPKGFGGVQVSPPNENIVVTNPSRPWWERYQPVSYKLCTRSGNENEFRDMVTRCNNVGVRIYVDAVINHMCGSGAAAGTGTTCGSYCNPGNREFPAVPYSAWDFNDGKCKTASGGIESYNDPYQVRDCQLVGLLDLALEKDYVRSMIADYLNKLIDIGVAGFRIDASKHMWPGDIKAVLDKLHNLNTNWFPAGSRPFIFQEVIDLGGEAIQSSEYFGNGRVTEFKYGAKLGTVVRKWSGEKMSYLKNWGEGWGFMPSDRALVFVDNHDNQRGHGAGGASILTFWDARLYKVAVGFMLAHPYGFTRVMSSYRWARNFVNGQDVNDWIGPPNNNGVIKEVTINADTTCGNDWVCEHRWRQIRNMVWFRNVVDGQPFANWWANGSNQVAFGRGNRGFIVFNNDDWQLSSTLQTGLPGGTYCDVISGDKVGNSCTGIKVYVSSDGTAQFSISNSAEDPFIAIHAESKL

[2] = target: α-glucosidase from Saccharomyces cerevisiae (Saccharomyces cerevisiae, UniProt P53341); assay: α-Glucosidase inhibition assay; type: biochemical
Chain of α-glucosidase from Saccharomyces cerevisiae (P53341 whole entry): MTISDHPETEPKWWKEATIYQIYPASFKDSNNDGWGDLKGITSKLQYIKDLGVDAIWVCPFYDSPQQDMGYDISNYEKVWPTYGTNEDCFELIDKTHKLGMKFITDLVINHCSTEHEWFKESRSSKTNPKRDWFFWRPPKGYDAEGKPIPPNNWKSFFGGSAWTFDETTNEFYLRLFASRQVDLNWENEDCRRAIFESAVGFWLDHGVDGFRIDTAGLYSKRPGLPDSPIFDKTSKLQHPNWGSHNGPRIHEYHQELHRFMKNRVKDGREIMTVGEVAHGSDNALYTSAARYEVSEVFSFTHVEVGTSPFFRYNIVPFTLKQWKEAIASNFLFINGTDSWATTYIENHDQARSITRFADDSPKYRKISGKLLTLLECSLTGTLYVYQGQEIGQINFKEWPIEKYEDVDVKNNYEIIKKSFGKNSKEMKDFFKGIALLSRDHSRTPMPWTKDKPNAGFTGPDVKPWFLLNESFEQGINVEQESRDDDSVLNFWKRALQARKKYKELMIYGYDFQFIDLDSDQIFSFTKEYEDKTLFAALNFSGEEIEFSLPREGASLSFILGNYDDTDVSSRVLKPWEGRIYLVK

[3] = target: T2, LOX (Glycine max, UniProt P08170); assay: LOX inhibition, spectrophotometric assay; type: biochemical
T2 sequence (P08170 1-839): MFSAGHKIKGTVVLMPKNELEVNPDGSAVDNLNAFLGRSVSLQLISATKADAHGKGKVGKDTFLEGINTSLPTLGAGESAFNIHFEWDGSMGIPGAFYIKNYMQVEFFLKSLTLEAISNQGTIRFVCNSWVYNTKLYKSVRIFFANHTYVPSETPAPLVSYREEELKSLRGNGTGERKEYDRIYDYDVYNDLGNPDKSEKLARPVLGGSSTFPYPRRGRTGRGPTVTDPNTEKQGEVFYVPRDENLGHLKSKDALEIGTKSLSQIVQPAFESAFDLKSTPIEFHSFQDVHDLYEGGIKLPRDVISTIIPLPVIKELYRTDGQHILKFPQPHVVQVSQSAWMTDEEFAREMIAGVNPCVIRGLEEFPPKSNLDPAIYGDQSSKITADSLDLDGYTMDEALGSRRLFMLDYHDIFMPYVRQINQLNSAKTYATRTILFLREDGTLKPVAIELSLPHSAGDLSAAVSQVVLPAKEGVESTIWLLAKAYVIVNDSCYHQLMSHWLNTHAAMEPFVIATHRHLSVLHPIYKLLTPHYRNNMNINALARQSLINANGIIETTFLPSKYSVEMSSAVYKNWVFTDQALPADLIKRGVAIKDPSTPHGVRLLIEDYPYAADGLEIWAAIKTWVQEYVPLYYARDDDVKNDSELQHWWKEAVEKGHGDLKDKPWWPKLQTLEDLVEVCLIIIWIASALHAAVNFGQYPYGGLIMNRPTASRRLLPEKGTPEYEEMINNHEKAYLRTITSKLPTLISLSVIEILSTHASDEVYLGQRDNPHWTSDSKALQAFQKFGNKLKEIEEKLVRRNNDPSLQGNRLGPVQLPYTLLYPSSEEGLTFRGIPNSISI

[4] = DPPH radical scavenging assay; details: antioxidant activity
Procedure, shortened: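 Test material was polyphenolic-rich plant extracts from pressurized 50% ethanol extraction at 80 °C, microfiltration at 0.45 μm, then nanofiltration on a 200–300 Da polyamide membrane. A modified literature method was used: graded concentrations of extract or standard were mixed with methanolic DPPH solution and absorbance was read at 519 nm. Data were reported as mean ± standard deviation (n = 3).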

Structure (SMILES) | pIC50 [1] | pIC50 [2] | pIC50 [3] | DPPH, EC50 [4] [µg/mL]
O=C(/C=C/c1ccc(O)c(O)c1)O[C@H](Cc1ccc(O)c(O)c1)C(=O)O [rosmarinic acid] | 5.59 | 4.92 | 3.51 | 
O=c1cc(-c2ccc(O)c(O)c2)oc2cc(O)cc(O)c12 [luteolin] | 4.17 | 4.00 | 3.96 | 
O=C1O[C@H]([C@@H](O)CO)C(O)=C1O [ascorbic acid (vitamin C), ascorbic acid] |  |  |  | 3.6 ± 0.2
O=c1c(O[C@@H]2O[C@H](CO)[C@@H](O)[C@H](O)[C@H]2O)c(-c2ccc(O)c(O)c2)oc2cc(O)cc(O)c12 [isoquercitrin, quercetin-3-β-qlucoside] | 4.68 | 4.77 | 3.67 | 
C[C@@H]1O[C@@H](OC[C@H]2O[C@@H](Oc3c(-c4ccc(O)c(O)c4)oc4cc(O)cc(O)c4c3=O)[C@H](O)[C@@H](O)[C@@H]2O)[C@H](O)[C@H](O)[C@H]1O [rutin] | 4.73 | 4.97 | 4.12 | 
O=C(/C=C/c1ccc(O)c(O)c1)O[C@@H]1C[C@](O)(C(=O)O)C[C@@H](O)[C@H]1O [chlorogenic acid] | 5.28 |  | 3.64 | 
